From ChEMBL document CHEMBL5678806, “NMS-P937, an orally available, specific small-molecule polo-like kinase 1 inhibitor with antitumor activity in solid and hematologic malignancies” (Mol Cancer Ther, 2012)

Key:
[1] = target: Casein kinase I isoform gamma-1 (Homo sapiens) (UniProt Q9HCP0); assay: Inhibition of N-terminal 6His-tagged recombinant human CK1gamma1 (25 to 355 residues) expressed in baculovirus infected Sf21 cells assessed as residual activity at 1 uM relative to control
[2] = target: Tyrosine-protein kinase SYK (Homo sapiens, UniProt P43405); assay: Inhibition of SYK (unknown origin) in presence of [gamma-33P]ATP
[3] = target: Tyrosine-protein kinase BTK (Homo sapiens) (UniProt Q06187); assay: Inhibition of N-terminal His6-tagged recombinant full-length human BTK expressed in baculovirus infected Sf21 cells assessed as residual activity at 0.1 uM relative to control
Sequence of Tyrosine-protein kinase BTK (Homo sapiens) (Q06187 whole entry): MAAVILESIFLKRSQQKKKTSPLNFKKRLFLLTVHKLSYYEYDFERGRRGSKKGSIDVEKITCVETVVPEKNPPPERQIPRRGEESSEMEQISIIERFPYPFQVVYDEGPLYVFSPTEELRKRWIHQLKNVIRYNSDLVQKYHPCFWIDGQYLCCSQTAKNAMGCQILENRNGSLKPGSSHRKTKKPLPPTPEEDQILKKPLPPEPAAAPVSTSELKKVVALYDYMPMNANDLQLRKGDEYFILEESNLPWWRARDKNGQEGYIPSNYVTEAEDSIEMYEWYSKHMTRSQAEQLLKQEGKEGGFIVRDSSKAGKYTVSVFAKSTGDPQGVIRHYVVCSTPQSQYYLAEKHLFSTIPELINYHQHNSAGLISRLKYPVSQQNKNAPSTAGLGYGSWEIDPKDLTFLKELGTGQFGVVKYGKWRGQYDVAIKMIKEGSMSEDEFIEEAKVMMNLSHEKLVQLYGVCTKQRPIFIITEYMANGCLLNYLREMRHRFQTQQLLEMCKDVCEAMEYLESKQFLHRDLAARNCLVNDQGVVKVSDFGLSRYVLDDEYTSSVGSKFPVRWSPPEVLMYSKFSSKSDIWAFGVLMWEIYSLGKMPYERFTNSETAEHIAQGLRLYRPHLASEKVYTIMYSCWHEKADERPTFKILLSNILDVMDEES

[4] = target: Ribosomal protein S6 kinase alpha-1 (Rattus norvegicus) (UniProt Q63531); assay: Inhibition of N-terminal His6 and HA (YPYDV PDYA) tagged recombinant full-length (1 to end residues) rat Rsk1 expressed in baculovirus infected Sf21 cells assessed as residual activity at 0.1 uM relative to control
Sequence of Ribosomal protein S6 kinase alpha-1 (Rattus norvegicus) (Q63531 whole entry): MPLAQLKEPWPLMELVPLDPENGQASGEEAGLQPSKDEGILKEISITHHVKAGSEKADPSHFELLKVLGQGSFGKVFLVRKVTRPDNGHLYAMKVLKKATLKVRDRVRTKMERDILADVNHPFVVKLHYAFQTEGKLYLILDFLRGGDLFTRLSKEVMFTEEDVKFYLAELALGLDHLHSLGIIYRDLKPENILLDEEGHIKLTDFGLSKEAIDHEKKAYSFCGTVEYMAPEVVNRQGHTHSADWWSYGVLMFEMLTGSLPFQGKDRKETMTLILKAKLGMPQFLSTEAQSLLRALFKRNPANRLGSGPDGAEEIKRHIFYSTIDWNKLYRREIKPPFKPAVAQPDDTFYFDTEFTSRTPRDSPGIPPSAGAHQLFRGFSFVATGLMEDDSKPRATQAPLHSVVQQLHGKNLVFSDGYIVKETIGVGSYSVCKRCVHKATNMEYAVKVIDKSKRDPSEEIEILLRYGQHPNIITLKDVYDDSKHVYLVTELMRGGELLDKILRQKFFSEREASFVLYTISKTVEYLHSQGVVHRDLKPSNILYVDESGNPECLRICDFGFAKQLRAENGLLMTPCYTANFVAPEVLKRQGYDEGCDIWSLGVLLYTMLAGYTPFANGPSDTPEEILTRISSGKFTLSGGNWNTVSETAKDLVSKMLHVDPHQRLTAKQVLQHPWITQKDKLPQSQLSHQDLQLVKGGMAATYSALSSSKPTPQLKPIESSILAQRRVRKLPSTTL

[5] = test system: MDA-MB-468; assay: Antiproliferative activity against human MDA-MB-468 cells assessed as inhibition of cell growth incubated for 72 hrs by cell-titer glo assay; assay type: functional, cell-based; conditions: MDA-MB-468, 72 h
Method in brief: (§1)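 Cells seeded at 10,000–30,000/cm² (adherent) or 100,000/mL (nonadherent) in medium with 10% fetal calf serum; after 24 h, treated in duplicate with serial dilutions for 72 h. Viable cell number read by CellTiter-Glo luminescence; IC50 from sigmoidal fit; at least two independent experiments.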

[6] = test system: U-87 MG; assay: Antiproliferative activity against human U-87 MG cells assessed as inhibition of cell growth incubated for 72 hrs by cell-titer glo assay; assay type: functional, cell-based, U-87MG ATCC
[7] = target: Serine/threonine-protein kinase SIK1 (Homo sapiens) (UniProt P57059); assay: Inhibition of N-terminal 6His-tagged recombinant human SIK (1 to 281 residues) expressed in baculovirus infected Sf21 cells assessed as residual activity at 1 uM relative to control
[8] = target: Tyrosine-protein kinase HCK (Homo sapiens) (UniProt P08631); assay: Inhibition of N-terminal 6His-tagged recombinant human Hck (230 to 497 residues) expressed in baculovirus infected Sf21 cells assessed as residual activity at 1 uM relative to control
[9] = test system: SR; assay: Antiproliferative activity against human SR cells assessed as inhibition of cell growth incubated for 72 hrs by cell-titer glo assay; assay type: functional, cell-based
[10] = test system: LNCaP; assay: Antiproliferative activity against human LNCaP cells assessed as inhibition of cell growth incubated for 72 hrs by cell-titer glo assay; assay type: functional, cell-based; method in brief: as §1
[11] = test system: LCLC-97TM1; assay: Antiproliferative activity against human LCLC-97TM1 cells assessed as inhibition of cell growth incubated for 72 hrs by cell-titer glo assay; assay type: functional, cell-based; conditions: LCLC-97TM1, 72 h; method in brief: as §1
[12] = test system: RS4-11; assay: Antiproliferative activity against human RS4-11 cells assessed as inhibition of cell growth incubated for 72 hrs by cell-titer glo assay; assay type: functional, cell-based; conditions: RS4-11, 72 h
Method in brief: (§2)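 Cells from ATCC or ECACC, kept in supplier-recommended medium with 1% penicillin-streptomycin at 37°C, 5% CO₂. Seeded at 10,000–30,000/cm² (adherent) or 100,000/mL (nonadherent) in medium with 10% fetal calf serum. Dosed after 24 h in duplicate with serial dilutions. Viable cells read by CellTiter-Glo 72 h later. IC50 from sigmoidal fit. At least two independent experiments.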

[13] = Half-life in Beagle dog at 5 mg/kg, po by LC-MS analysis; assay type: ADME, organism-based, Canis lupus familiaris; conditions: in vivo
[14] = target: Serine/threonine-protein kinase Chk1 (Homo sapiens) (UniProt O14757); assay: Inhibition of N-terminal GST-tagged full length human CHK1 expressed in Sf21 cells assessed as residual activity at 0.1 uM relative to control
Sequence of Serine/threonine-protein kinase Chk1 (Homo sapiens) (O14757 whole entry, the tested form may be a part): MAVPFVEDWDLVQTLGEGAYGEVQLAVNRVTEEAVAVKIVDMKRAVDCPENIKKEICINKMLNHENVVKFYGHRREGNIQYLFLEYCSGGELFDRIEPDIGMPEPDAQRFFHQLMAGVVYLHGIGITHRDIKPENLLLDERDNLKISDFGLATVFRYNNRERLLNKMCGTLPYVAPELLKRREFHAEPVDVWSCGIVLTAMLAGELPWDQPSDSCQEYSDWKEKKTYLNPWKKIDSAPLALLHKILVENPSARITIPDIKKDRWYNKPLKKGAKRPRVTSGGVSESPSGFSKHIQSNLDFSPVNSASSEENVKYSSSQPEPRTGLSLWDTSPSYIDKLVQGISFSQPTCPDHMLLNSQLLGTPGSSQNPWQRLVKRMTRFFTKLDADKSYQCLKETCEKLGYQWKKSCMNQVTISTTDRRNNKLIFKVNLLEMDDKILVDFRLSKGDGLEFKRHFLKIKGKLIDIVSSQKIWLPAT

[15] = target: Fibroblast growth factor receptor 4 (Homo sapiens) (UniProt P22455); assay: Inhibition of N-terminal His6-tagged recombinant human FGFR4 (442 to 755 residues) expressed in baculovirus infected Sf21 cells assessed as residual activity at 1 uM relative to control
Sequence of Fibroblast growth factor receptor 4 (Homo sapiens) (P22455 22-802 limits assumed): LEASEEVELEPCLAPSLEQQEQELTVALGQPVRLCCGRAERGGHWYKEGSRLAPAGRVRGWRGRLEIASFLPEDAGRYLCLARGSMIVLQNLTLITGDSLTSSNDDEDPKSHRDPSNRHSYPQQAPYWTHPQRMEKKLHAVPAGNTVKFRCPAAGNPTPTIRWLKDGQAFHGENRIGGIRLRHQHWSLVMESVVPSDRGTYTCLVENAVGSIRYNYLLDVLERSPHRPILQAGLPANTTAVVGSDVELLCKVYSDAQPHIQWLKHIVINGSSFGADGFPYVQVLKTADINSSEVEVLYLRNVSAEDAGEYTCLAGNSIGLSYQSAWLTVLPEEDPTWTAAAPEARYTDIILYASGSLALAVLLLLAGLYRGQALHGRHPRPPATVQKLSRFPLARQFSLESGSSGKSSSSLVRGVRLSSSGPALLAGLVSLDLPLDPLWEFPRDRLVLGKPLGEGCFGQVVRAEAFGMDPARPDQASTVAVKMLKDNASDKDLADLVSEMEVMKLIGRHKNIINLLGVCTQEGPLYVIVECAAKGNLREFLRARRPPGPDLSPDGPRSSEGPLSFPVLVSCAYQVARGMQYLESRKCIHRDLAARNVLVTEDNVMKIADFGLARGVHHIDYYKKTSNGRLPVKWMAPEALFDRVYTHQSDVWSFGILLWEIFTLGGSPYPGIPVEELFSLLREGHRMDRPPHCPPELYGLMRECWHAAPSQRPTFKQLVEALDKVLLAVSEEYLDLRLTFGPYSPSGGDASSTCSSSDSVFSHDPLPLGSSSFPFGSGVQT

[16] = test system: NCI-H520; assay: Antiproliferative activity against human NCI-H520 cells assessed as inhibition of cell growth incubated for 72 hrs by cell-titer glo assay; assay type: functional, cell-based; conditions: NCI-H520, 72 h; method in brief: as §2
[17] = target: Testis-specific serine/threonine-protein kinase 1 (Homo sapiens) (UniProt Q9BXA7); assay: Inhibition of 6His-tagged recombinant human full length TSSK1 expressed in baculovirus infected Sf21 cells assessed as residual activity at 1 uM relative to control
Sequence of Testis-specific serine/threonine-protein kinase 1 (Homo sapiens) (Q9BXA7 whole entry): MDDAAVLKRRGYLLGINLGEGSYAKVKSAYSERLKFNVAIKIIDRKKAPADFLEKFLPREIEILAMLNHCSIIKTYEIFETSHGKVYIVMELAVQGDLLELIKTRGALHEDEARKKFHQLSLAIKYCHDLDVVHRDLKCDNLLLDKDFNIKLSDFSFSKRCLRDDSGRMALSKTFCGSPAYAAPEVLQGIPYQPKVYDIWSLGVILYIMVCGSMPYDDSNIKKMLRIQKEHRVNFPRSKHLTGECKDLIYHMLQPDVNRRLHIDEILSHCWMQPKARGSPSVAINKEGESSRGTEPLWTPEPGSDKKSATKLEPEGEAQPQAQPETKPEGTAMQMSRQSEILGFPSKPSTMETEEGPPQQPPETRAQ

[18] = target: cAMP-dependent protein kinase (PKA) (Homo sapiens) (UniProt P22694+P17612+P22612); assay: Inhibition of recombinant human full-length PKA expressed in E.coli BL21 (DE3) pLysS cells assessed as residual activity at 0.1 uM relative to control
[19] = Cmax in nu/nu mouse at 10 mg/kg, po by LC-MS analysis; assay type: ADME, organism-based; conditions: in vivo
[20] = test system: NCI-H460; assay: Antiproliferative activity against human NCI-H460 cells assessed as inhibition of cell growth incubated for 72 hrs by cell-titer glo assay; assay type: functional, cell-based; conditions: NCI-H460, 72 h; method in brief: as §2
[21] = test system: HT-29; assay: Antiproliferative activity against human HT-29 cells assessed as inhibition of cell growth incubated for 72 hrs by cell-titer glo assay; assay type: functional, cell-based; conditions: HT-29, 72 h; method in brief: as §1
[22] = test system: A498; assay: Antiproliferative activity against human A498 cells assessed as inhibition of cell growth incubated for 72 hrs by cell-titer glo assay; assay type: functional, cell-based; conditions: A498, 72 h
Method in brief: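 Cells seeded 10,000–30,000/cm² (adherent) or 100,000/mL (suspension) in medium with 10% fetal calf serum; after 24 h treated in duplicate with serial dilutions for 72 h. Viable cells read by CellTiter-Glo luminescence; IC50 from sigmoidal fit; at least two independent experiments.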

[23] = Tmax in nu/nu mouse at 10 mg/kg, po by LC-MS analysis; assay type: ADME, organism-based; conditions: in vivo
[24] = test system: NCI-H23; assay: Antiproliferative activity against human NCI-H23 cells assessed as inhibition of cell growth incubated for 72 hrs by cell-titer glo assay; assay type: functional, cell-based; conditions: NCI-H23, 72 h; method in brief: as §2
[25] = test system: U-937; assay: Antiproliferative activity against human U-937 cells assessed as inhibition of cell growth incubated for 72 hrs by cell-titer glo assay; assay type: functional, cell-based; conditions: U-937, 72 h
[26] = target: Tyrosine-protein kinase Fgr (Homo sapiens) (UniProt P09769); assay: Inhibition of N-terminal His6-tagged recombinant human Fgr (2 to end residues) expressed in baculovirus infected Sf21 cells assessed as residual activity at 0.1 uM relative to control
Sequence of Tyrosine-protein kinase Fgr (Homo sapiens) (P09769 2-529 limits assumed): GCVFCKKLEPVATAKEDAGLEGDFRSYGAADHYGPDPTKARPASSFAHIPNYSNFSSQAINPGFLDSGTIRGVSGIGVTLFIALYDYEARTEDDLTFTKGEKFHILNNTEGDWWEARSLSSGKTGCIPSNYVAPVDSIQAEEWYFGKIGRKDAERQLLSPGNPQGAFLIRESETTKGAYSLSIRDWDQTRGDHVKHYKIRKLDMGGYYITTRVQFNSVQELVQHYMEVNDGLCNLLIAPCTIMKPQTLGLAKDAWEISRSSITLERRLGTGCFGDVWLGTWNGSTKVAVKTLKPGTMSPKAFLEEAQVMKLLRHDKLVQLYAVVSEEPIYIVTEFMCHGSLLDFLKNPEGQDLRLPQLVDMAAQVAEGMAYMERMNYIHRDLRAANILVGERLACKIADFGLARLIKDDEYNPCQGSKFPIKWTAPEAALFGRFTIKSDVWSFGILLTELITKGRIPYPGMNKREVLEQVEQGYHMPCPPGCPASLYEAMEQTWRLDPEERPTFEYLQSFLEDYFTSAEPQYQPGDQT

[27] = target: BDNF/NT-3 growth factors receptor (Homo sapiens) (UniProt Q16620); assay: Inhibition of N-terminal His6 tagged recombinant human TrkB (455 to end residues) expressed in baculovirus infected Sf21 cells assessed as residual activity at 1 uM relative to control
Sequence of BDNF/NT-3 growth factors receptor (Homo sapiens) (Q16620 32-822 limits assumed): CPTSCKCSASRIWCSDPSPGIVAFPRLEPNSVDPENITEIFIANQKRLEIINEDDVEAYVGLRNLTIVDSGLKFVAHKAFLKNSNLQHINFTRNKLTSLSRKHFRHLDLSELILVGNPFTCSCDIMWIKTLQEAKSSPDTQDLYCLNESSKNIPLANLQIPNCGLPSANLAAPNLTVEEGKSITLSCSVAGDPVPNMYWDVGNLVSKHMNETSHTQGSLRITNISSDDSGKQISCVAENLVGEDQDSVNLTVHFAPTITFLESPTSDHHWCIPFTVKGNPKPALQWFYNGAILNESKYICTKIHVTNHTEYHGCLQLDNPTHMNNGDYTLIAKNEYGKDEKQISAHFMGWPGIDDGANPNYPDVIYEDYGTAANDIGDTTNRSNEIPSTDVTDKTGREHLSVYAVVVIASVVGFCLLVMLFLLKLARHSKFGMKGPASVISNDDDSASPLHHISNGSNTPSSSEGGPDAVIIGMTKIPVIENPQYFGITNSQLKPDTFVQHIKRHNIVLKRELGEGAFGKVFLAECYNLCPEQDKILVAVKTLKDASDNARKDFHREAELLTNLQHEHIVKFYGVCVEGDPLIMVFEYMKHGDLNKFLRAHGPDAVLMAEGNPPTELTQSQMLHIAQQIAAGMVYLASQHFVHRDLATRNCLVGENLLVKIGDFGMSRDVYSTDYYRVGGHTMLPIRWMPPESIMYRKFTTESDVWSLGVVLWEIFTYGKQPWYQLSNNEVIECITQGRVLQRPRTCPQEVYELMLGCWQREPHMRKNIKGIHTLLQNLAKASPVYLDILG

[28] = test system: U2OS; assay: Effect on cell morphology in human U2OS cells assessed as increased number of rounded cells at 1 uM by time lapse microscopy analysis; assay type: functional, cell-based; conditions: time lower […], time upper 48.0 hrs, TDE = time-dependent effect
[29] = target: Protein kinase C beta type (Homo sapiens, UniProt P05771); assay: Inhibition of PKC beta (unknown origin) in presence of [gamma-33P]ATP
[30] = Oral bioavailability in Beagle dog at 5 mg/kg by LC-MS analysis; assay type: ADME, organism-based, Canis lupus familiaris; conditions: in vivo

Sequence of Casein kinase I isoform gamma-1 (Homo sapiens) (Q9HCP0 whole entry, looked up, the tested form may be a part, canonical isoform): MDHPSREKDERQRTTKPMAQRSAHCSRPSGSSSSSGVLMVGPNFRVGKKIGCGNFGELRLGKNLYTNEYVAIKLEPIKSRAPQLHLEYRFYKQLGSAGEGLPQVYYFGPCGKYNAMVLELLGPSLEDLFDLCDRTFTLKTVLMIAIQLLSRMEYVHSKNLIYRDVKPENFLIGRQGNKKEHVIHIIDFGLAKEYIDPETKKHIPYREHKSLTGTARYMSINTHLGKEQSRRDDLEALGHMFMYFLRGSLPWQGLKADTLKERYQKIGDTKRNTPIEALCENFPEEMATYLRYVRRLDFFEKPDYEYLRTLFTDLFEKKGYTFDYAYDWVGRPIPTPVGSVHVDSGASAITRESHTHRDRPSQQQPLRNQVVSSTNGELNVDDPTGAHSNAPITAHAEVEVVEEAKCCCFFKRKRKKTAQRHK

CN1CCN(c2ccc(OC(F)(F)F)c(Nc3ncc4c(n3)-c3c(c(C(N)=O)nn3CCO)CC4)c2)CC1 [ONVANSERTIB]
Activity [1]: 60%
IC50 [2]: > 10000 nM
Activity [3]: 83%
Activity [4]: 113%
IC50 [5]: 83 nM
IC50 [6]: 991 nM
Activity [7]: 93%
Activity [8]: 118%
IC50 [9]: 47 nM
IC50 [10]: 82 nM
IC50 [11]: 32 nM
IC50 [12]: 43 nM
half-life [13]: 4.6 h
Activity [14]: 113%
Activity [15]: 90%
IC50 [16]: 73 nM
Activity [17]: 20%
Activity [18]: 141%
Cmax [19]: 600 nM
IC50 [20]: 109 nM
IC50 [21]: 39 nM
IC50 [22]: 1070 nM
Tmax [23]: 0.4 h
IC50 [24]: 56 nM
IC50 [25]: 41 nM
Activity [26]: 93%
Activity [27]: 80%
Activity [28]: Tde
IC50 [29]: > 10000 nM
F [30]: 63%
